The nature of experiment [1]: Inhibition of amyloid beta (1-42) self-aggregation at 10 uM after 24 hrs by thioflavin T-based fluorometric assay. Summed up:
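Abeta42 from stable 500 µM stock, incubated at final 50 µM in 10 mM phosphate buffer pH 8.0 with 10 mM NaCl, 30 °C for 24 h, with or without compound at 10 µM. Diluted into 50 mM glycine–NaOH pH 8.5 with 1.5 µM thioflavin T. Fluorescence read by 300 s scan at ex 446/em 490 nm, plateau values averaged after ThT background subtraction. % inhibition taken from ± inhibitor intensity ratio.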

The species named for experiment [2] is Homo sapiens. Briefly: Selectivity ratio of IC50 for human BuChE to human recombinant AChE. The method in brief: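 Ellman assay in 0.1 M potassium phosphate pH 8.0 with 340 µM DTNB, enzyme at 0.02 unit/mL: human recombinant AChE with 550 µM acetylthiocholine, serum-derived human BuChE with 550 µM butyrylthiocholine. Compounds preincubated with enzyme 20 min at 37 °C. IC50 from five-point curves run in triplicate, mean of two experiments. Ratio = IC50 BuChE / IC50 AChE.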

For experiment [3], the target named is Cholinesterase (Homo sapiens, UniProt P06276). Briefly: Inhibition of human BuChE preincubated for 20 mins before substrate addition by Ellman's method. The method in brief: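 Ellman assay using BuChE from human serum at 0.02 unit/mL in 0.1 M potassium phosphate pH 8.0 with 340 µM DTNB. Compound and enzyme preincubated 20 min at 37 °C, then 550 µM butyrylthiocholine iodide added. Blank lacks enzyme. Five concentrations chosen to give 20–80% inhibition, each in triplicate. IC50 read graphically from log concentration vs % inhibition. Mean of two independent measurements.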
Chain of Cholinesterase (P06276 whole entry): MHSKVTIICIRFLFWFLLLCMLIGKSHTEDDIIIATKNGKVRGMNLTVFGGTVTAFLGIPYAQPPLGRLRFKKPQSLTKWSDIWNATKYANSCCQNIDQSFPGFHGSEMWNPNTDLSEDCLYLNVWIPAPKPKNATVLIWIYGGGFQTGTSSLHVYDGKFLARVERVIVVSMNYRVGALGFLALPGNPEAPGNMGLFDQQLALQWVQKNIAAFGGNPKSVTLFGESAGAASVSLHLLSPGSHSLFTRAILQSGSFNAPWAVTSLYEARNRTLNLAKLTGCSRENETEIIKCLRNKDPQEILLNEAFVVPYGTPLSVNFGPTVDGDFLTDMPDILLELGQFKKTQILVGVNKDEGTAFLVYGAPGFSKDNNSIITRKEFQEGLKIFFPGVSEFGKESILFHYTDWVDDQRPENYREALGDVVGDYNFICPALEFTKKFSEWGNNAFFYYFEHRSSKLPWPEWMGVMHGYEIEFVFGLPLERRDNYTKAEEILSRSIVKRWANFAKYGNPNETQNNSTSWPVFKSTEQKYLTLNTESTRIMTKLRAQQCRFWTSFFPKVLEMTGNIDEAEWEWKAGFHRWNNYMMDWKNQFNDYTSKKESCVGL

The target in experiment [4] is T1, Acetylcholinesterase (Homo sapiens, UniProt P22303). Briefly: Inhibition of human recombinant AChE preincubated for 20 mins before substrate addition by Ellman's method. (Ellman's reagent forms a yellow product with free thiols.)
T1 sequence (P22303 whole entry): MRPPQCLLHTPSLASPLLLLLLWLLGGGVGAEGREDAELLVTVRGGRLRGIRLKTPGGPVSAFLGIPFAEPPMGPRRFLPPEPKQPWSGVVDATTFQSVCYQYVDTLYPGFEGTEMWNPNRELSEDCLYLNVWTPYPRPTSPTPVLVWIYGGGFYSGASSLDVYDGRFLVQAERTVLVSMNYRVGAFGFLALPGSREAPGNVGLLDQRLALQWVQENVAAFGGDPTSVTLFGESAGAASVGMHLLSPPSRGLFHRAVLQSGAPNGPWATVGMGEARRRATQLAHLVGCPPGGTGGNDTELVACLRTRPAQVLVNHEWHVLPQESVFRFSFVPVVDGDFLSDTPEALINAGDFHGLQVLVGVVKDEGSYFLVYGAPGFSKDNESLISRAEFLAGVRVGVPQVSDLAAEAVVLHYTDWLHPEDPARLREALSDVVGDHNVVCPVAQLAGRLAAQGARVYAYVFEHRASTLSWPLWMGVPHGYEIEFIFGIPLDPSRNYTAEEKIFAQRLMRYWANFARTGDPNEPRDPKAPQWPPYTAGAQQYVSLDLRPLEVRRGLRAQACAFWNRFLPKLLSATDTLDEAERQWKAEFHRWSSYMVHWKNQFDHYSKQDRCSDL
The target in experiment [5] is T1, Acetylcholinesterase. Briefly: Inhibition of human recombinant AChE-induced amyloid beta (1-40) aggregation at 100 uM by thioflavin T fluorescence assay. Summed up:
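Abeta40, lyophilised from HFIP and dissolved in DMSO, held at final 230 µM. Co-incubated with human recombinant AChE at final 2.30 µM (Abeta:AChE 100:1), with or without inhibitor at final 100 µM. Incubation 24 h at room temperature in 0.215 M sodium phosphate pH 8.0, run in duplicate. ThT read in glycine–NaOH pH 8.5 at ex 446/em 490 nm, subtracting ThT and AChE background. % inhibition = 100 − (IFi/IFo × 100).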

In experiment [6] the target is T1, Acetylcholinesterase. In words: Inhibition of human recombinant AChE-mediated hydrolysis of acetylcholine by Lineweaver-Burke plot analysis. The method in brief: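 Steady-state kinetics on human recombinant AChE with acetylthiocholine as substrate at low concentrations (0.60–0.06 mM) and inhibitor at increasing concentrations (range 0–50 nM). Initial velocities were plotted as 1/v versus 1/[ATCh]. Plots were fitted by weighted least squares, taking the variance of v as a constant percentage of v, to estimate the competitive inhibition constant Ki.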

`COc1cc2c(cc1OC)C(=O)C(CC1CCN(Cc3ccccc3)CC1)C2` (stereo not given): in experiment [1], the inhibition – broadly, the drop in the measured response relative to a control, in per cent – is less than 5%.

For the compound `CN(Cc1ccccc1)Cc1ccc(/C=C2\Cc3ccc(OCCCCN4CCOCC4)cc3C2=O)cc1`, in experiment [2], the Ratio IC50 stood at 112. Also, the concentration for half-maximal inhibition (IC50) (in general, the point on the concentration scale where inhibition reaches its midpoint) in experiment [3] was determined as 99.8 µM; in experiment [4] it was 0.89 µM.

`CN(Cc1ccccc1)Cc1ccc(/C=C2\Cc3ccc(OCCCCCN4CCCCC4)cc3C2=O)cc1`: the results for the inhibition in experiment [5] and in experiment [1] were 46.8% and 27.9%, respectively. In addition, in experiment [2], the Ratio IC50 was 38.5. The IC50 is 7.7 µM in experiment [3] and 0.2 µM in experiment [4].

For the compound `COc1ccc2c(c1)CC/C(=C\c1ccc(CN(C)Cc3ccccc3)cc1)C2=O`, the Ratio IC50 in experiment [2] was found to be 820. For the same compound, the IC50 in experiment [3] is 90.3 µM; in experiment [4], 0.11 µM.

Take `CCN(CC)CCCCOc1ccc2c(c1)C/C(=C\c1ccc(CN(C)Cc3ccccc3)cc1)C2=O`: the Ratio IC50 in experiment [2] amounted to 5.8. The half-maximal inhibitory concentration (IC50) was determined as 22.9 µM in experiment [3] and 3.95 µM in experiment [4].

For the compound `CCN(CC)CCCCCOc1ccc2c(c1)C(=O)/C(=C/c1ccc(CN(C)Cc3ccccc3)cc1)C2`, the results for the inhibition in experiment [5] and in experiment [1] were 29.7% and 27.7%, respectively. Moreover, in experiment [2], the Ratio IC50 amounted to 14.2. Also, the IC50 is 2.7 µM in experiment [3] and 0.19 µM in experiment [4].

Consider `COc1cc2c(cc1OC)C(=O)/C(=C/c1ccc(CN(C)Cc3ccccc3)cc1)CC2`, for which the Ratio IC50 in experiment [2] stood at 404. Moreover, the 50% inhibitory concentration (IC50) came out at 72.8 µM in experiment [3] and 0.18 µM in experiment [4].

As to `CCN(CC)CCCCOc1ccc2c(c1)C(=O)/C(=C/c1ccc(CN(C)Cc3ccccc3)cc1)C2`, the Ratio IC50 in experiment [2] came out at 3.95. Moreover, the values for the IC50 in experiment [3] and in experiment [4] were 3.52 µM and 0.89 µM, respectively.

`COc1cc2c(cc1OC)C(=O)/C(=C/c1ccc(CN(C)Cc3ccccc3)cc1)C2`: in experiment [2], the Ratio IC50 worked out at 126. Further, the IC50 in experiment [3] turned out to be 144 µM; in experiment [4], 1.14 µM.

As to `CCN(CC)CCOc1ccc2c(c1)C/C(=C\c1ccc(CN(C)Cc3ccccc3)cc1)C2=O`, the Ratio IC50 in experiment [2] came out at 7.76. Moreover, the IC50 in experiment [3] stood at 22.5 µM; in experiment [4], 2.9 µM.

Turning to `COc1ccc2c(c1)C(=O)/C(=C/c1ccc(CN(C)Cc3ccccc3)cc1)CC2`, the Ratio IC50 in experiment [2] was 25.1. Besides, the half-maximal inhibitory concentration (IC50) in experiment [3] was 135 µM; in experiment [4], 5.38 µM.

Consider `COc1cc2cc(-c3ccc(CN(C)Cc4ccccc4)cc3)c(=O)oc2cc1OC`, for which, in experiment [2], the Ratio IC50 was 1110. The inhibition in experiment [1] was less than 5%.

With `CCN(CC)CCCCCOc1ccc2c(c1)CC/C(=C\c1ccc(CN(C)Cc3ccccc3)cc1)C2=O`, the inhibition turned out to be 42.9% in experiment [5] and 26.4% in experiment [1]. For the same compound, the Ratio IC50 in experiment [2] worked out at 144. In addition, the 50% inhibitory concentration (IC50) in experiment [3] stood at 8.05 µM; in experiment [4] it was 0.056 µM.

For the compound `CN(Cc1ccccc1)Cc1ccc(/C=C2\CCc3cc(OCCCCCN4CCCCC4)ccc3C2=O)cc1`, the inhibition in experiment [5] is 48.3%; in experiment [1], 26.9%. Further, the Ratio IC50 in experiment [2] was 96.3. Further, the values for the IC50 in experiment [3] and in experiment [4] were 5.01 µM and 0.052 µM, respectively. Moreover, in experiment [6], the Ki (commonly a measure of affinity in units of concentration, obtained from inhibition or displacement) was 0.0611 µM.

As to `CCN(CC)CCCOc1ccc2c(c1)C(=O)/C(=C/c1ccc(CN(C)Cc3ccccc3)cc1)C2`, in experiment [2], the Ratio IC50 came to 9.01. The IC50 in experiment [3] was found to be 11.9 µM; in experiment [4], 1.32 µM.

For `CCN(CC)CCCCCCCOc1ccc2c(c1)C(=O)/C(=C/c1ccc(CN(C)Cc3ccccc3)cc1)C2`, the Ratio IC50 in experiment [2] was 64.7. The IC50 in experiment [3] stood at 33 µM; in experiment [4] it was 0.51 µM.

Regarding `CCN(CC)CCOc1ccc2c(c1)C(=O)/C(=C/c1ccc(CN(C)Cc3ccccc3)cc1)C2`, in experiment [2], the Ratio IC50 was 7.77. For the same compound, the IC50 in experiment [3] worked out at 11.9 µM; in experiment [4] it was 1.53 µM.

As to `CCN(CC)CCCOc1ccc2c(c1)C/C(=C\c1ccc(CN(C)Cc3ccccc3)cc1)C2=O`, the Ratio IC50 in experiment [2] worked out at 7.08. The half-inhibitory concentration (IC50) in experiment [3] is 11.4 µM; in experiment [4], 1.61 µM.

As for `CN(Cc1ccccc1)Cc1ccc(/C=C2\Cc3ccc(OCCCCN4CCCCC4)cc3C2=O)cc1`, in experiment [2], the Ratio IC50 amounted to 55.5. Moreover, the IC50 in experiment [3] came out at 10 µM; in experiment [4], 0.18 µM.

In the case of `CN(Cc1ccccc1)Cc1ccc(/C=C2\Cc3ccccc3C2=O)cc1`, the Ratio IC50 in experiment [2] turned out to be 2.55. In addition, the IC50 in experiment [3] turned out to be 29.9 µM; in experiment [4] it was 11.7 µM.

`CCN(CC)CCCCCCOc1ccc2c(c1)C(=O)/C(=C/c1ccc(CN(C)Cc3ccccc3)cc1)C2`: the Ratio IC50 in experiment [2] was 53.9. Besides, the half-inhibitory concentration (IC50) in experiment [3] was found to be 20.5 µM; in experiment [4], 0.38 µM.

With `CCN(Cc1ccccc1)Cc1ccc(/C=C2\Cc3ccc(OC)cc3C2=O)cc1`, the Ratio IC50 in experiment [2] was 19.9. In addition, the IC50 in experiment [3] amounted to 98.1 µM; in experiment [4], 4.93 µM.

For the compound `COc1ccc2c(c1)C(=O)/C(=C/c1ccc(CN(C)Cc3ccccc3)cc1)C2`, the inhibition in experiment [5] and in experiment [1] was less than 5% each time. In experiment [2], the Ratio IC50 was found to be 12.6. In addition, the IC50 in experiment [3] was 7.93 µM; in experiment [4], 0.63 µM.

As for `COc1ccc2c(c1)C/C(=C\c1ccc(CN(C)Cc3ccccc3)cc1)C2=O`, the Ratio IC50 in experiment [2] amounted to 0.73. Besides, the IC50 in experiment [3] was 21.1 µM; in experiment [4], 28.7 µM.
